pIC50: −log10 of the molar value. Activity calls are given as the source filed them. No cut-off for these calls is given here.
Experiments:
[1] = biological target: CDK7/Cyclin H/MNAT1 (Homo sapiens) (UniProt P51946+P50613+P51948); assay: Inhibition of human CDK7/CyclinH/MAT1 at 1 uM by enzymatic radiometric assay; format: protein-complex assay
[2] = system: T47D; assay: Growth inhibition of human T47D cells incubated for 72 hrs at 10 uM by CCK8 assay; format: functional; details: read-out: GI
Procedure, shortened: (§1)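 CCK8 viability assay on a panel of human cancer cell lines, with an initial screen at fixed concentrations of 1 µM and 10 µM.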

[3] = system: A549; assay: Growth inhibition of human A549 cells incubated for 72 hrs at 10 uM by CCK8 assay; format: functional; details: A549, 72 h, read-out: GI; procedure, shortened: as §1
[4] = system: NCI-H460; assay: Growth inhibition of human H460 cells incubated for 72 hrs at 1 uM by CCK8 assay; format: functional; details: NCI-H460, 72 h, read-out: GI; procedure, shortened: as §1
[5] = biological target: CDK4/Cyclin D3 (Homo sapiens) (UniProt P11802+P30281); assay: Inhibition of human CDK4/CyclinD3 at 1 uM by enzymatic radiometric assay; format: protein-complex assay
Procedure, shortened: (§2)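 Kinase panel run through the Eurofins KinaseProfiler, with compound at a fixed 1 µM. Values are means of two independent experiments.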

[6] = system: OVCAR-5; assay: Growth inhibition of human OVCAR5 cells incubated for 72 hrs at 1 uM by CCK8 assay; format: functional; details: OVCAR-5, 72 h, read-out: GI; procedure, shortened: as §1
[7] = biological target: CDK3/Cyclin E (Homo sapiens) (UniProt P24864+Q00526); assay: Inhibition of human CDK3/CyclinE at 1 uM by enzymatic radiometric assay; format: protein-complex assay; procedure, shortened: as §2
[8] = biological target: Cyclin-dependent kinase 1/cyclin B1 (Homo sapiens) (UniProt P06493+P14635); assay: Inhibition of human CDK1/CyclinB at 1 uM by enzymatic radiometric assay; format: protein-complex assay; procedure, shortened: as §2
[9] = system: HeLa; assay: Growth inhibition of human HeLa cells incubated for 72 hrs at 1 uM by CCK8 assay; format: functional; details: read-out: GI; procedure, shortened: as §1
[10] = system: SiHa; assay: Growth inhibition of human SiHa cells incubated for 72 hrs at 10 uM by CCK8 assay; format: functional; details: read-out: GI; procedure, shortened: as §1
[11] = biological target: T1, Cyclin-dependent kinase 5/CDK5 activator 1 (Homo sapiens) (UniProt Q00535+Q15078); assay: Inhibition of human CDK5/p35 at 1 uM by enzymatic radiometric assay; format: protein-complex assay
[12] = system: NCI-H1299; assay: Growth inhibition of human H1299 cells incubated for 72 hrs at 10 uM by CCK8 assay; format: functional; details: NCI-H1299, 72 h, read-out: GI; procedure, shortened: as §1
[13] = biological target: CDK9/cyclin T1 (Homo sapiens) (UniProt O60563+P50750); assay: Inhibition of human CDK9/CyclinT1 at 1 uM by enzymatic radiometric assay; format: protein-complex assay
[14] = biological target: Vascular endothelial growth factor receptor 2 (Homo sapiens, UniProt P35968); assay: Inhibition of human VEGFR2 at 1 uM by enzymatic radiometric assay
[15] = system: HeLa; assay: Growth inhibition of human HeLa cells incubated for 72 hrs at 10 uM by CCK8 assay; format: functional; details: read-out: GI; procedure, shortened: as §1
[16] = system: NCI-H460; assay: Growth inhibition of human H460 cells incubated for 72 hrs at 10 uM by CCK8 assay; format: functional; details: NCI-H460, 72 h, read-out: GI; procedure, shortened: as §1
[17] = system: A549; assay: Growth inhibition of human A549 cells incubated for 72 hrs at 1 uM by CCK8 assay; format: functional; details: A549, 72 h, read-out: GI; procedure, shortened: as §1
[18] = biological target: CDK6/cyclin D3 (Homo sapiens) (UniProt P30281+Q00534); assay: Inhibition of human CDK6/CyclinD3 at 1 uM by enzymatic radiometric assay; format: protein-complex assay
[19] = system: SiHa; assay: Growth inhibition of human SiHa cells incubated for 72 hrs at 1 uM by CCK8 assay; format: functional; details: read-out: GI; procedure, shortened: as §1
[20] = biological target: CDK12/Cyclin K (Homo sapiens) (UniProt O75909+Q9NYV4); assay: Inhibition of human CDK12/CyclinK at 1 uM by enzymatic radiometric assay; format: protein-complex assay; procedure, shortened: as §2
[21] = biological target: CDK18/Cyclin Y (Homo sapiens) (UniProt Q07002+Q8ND76); assay: Inhibition of human CDK18/CyclinY at 1 uM by enzymatic radiometric assay; format: protein-complex assay; procedure, shortened: as §2
[22] = biological target: CDK2/Cyclin A2 (Homo sapiens) (UniProt P24941+P20248); assay: Inhibition of human CDK2/CyclinA at 1 uM by enzymatic radiometric assay; format: protein-complex assay; procedure, shortened: as §2
[23] = biological target: T1, Cyclin-dependent kinase 5/CDK5 activator 1 (Homo sapiens); assay: Inhibition of human CDK5/p25 at 1 uM by enzymatic radiometric assay; format: protein-complex assay
[24] = biological target: Cyclin-dependent kinase 2/cyclin E1 (Homo sapiens) (UniProt P24864+P24941); assay: Inhibition of human CDK2/CyclinE at 1 uM by enzymatic radiometric assay; format: protein-complex assay; procedure, shortened: as §2
[25] = system: OVCAR-5; assay: Growth inhibition of human OVCAR5 cells incubated for 72 hrs at 10 uM by CCK8 assay; format: functional; details: OVCAR-5, 72 h, read-out: GI; procedure, shortened: as §1
[26] = system: NCI-H1299; assay: Growth inhibition of human H1299 cells incubated for 72 hrs at 1 uM by CCK8 assay; format: functional; details: NCI-H1299, 72 h, read-out: GI; procedure, shortened: as §1
[27] = system: T47D; assay: Growth inhibition of human T47D cells incubated for 72 hrs at 1 uM by CCK8 assay; format: functional; details: read-out: GI; procedure, shortened: as §1
[28] = system: T47D; assay: Induction of apoptosis in human T47D cells assessed as early apoptotic cells level at 5 uM incubated for 48 hrs by annexin V-FITC and propidium iodide staining based flow cytometry (reference value: 0.75%); format: functional
[29] = system: T47D; assay: Induction of apoptosis in human T47D cells assessed as late apoptotic cells level at 5 uM incubated for 48 hrs by annexin V-FITC and propidium iodide staining based flow cytometry (reference value: 0.48%); format: functional
[30] = system: T47D; assay: Induction of apoptosis in human T47D cells assessed as necrotic cells level at 5 uM incubated for 48 hrs by annexin V-FITC and propidium iodide staining based flow cytometry (reference value: 2.79%); format: functional
[31] = system: MCF7; assay: Growth inhibition of human MCF7 cells incubated for 72 hrs by CCK8 assay; format: functional, cell-based; details: MCF7, 72 h
[32] = system: NCI-H460; assay: Growth inhibition of human H460 cells incubated for 72 hrs by CCK8 assay; format: functional, cell-based; details: NCI-H460, 72 h
[33] = system: NCI-H1299; assay: Growth inhibition of human H1299 cells incubated for 72 hrs by CCK8 assay; format: functional, cell-based; details: NCI-H1299, 72 h
[34] = system: T47D; assay: Induction of apoptosis in human T47D cells assessed as viable cells level at 5 uM incubated for 48 hrs by annexin V-FITC and propidium iodide staining based flow cytometry (reference value: 96%); format: functional
[35] = system: A549; assay: Growth inhibition of human A549 cells incubated for 72 hrs by CCK8 assay; format: functional, cell-based; details: A549, 72 h
[36] = system: T47D; assay: Induction of cell cycle arrest in human T47D cells assessed as increase in G0/G1 phase accumulation incubated for 24 hrs by flow cytometry; format: functional, cell-based
[37] = system: T47D; assay: Growth inhibition of human T47D cells incubated for 72 hrs by CCK8 assay; format: functional, cell-based

Vascular endothelial growth factor receptor 2, sequence (P35968 whole entry): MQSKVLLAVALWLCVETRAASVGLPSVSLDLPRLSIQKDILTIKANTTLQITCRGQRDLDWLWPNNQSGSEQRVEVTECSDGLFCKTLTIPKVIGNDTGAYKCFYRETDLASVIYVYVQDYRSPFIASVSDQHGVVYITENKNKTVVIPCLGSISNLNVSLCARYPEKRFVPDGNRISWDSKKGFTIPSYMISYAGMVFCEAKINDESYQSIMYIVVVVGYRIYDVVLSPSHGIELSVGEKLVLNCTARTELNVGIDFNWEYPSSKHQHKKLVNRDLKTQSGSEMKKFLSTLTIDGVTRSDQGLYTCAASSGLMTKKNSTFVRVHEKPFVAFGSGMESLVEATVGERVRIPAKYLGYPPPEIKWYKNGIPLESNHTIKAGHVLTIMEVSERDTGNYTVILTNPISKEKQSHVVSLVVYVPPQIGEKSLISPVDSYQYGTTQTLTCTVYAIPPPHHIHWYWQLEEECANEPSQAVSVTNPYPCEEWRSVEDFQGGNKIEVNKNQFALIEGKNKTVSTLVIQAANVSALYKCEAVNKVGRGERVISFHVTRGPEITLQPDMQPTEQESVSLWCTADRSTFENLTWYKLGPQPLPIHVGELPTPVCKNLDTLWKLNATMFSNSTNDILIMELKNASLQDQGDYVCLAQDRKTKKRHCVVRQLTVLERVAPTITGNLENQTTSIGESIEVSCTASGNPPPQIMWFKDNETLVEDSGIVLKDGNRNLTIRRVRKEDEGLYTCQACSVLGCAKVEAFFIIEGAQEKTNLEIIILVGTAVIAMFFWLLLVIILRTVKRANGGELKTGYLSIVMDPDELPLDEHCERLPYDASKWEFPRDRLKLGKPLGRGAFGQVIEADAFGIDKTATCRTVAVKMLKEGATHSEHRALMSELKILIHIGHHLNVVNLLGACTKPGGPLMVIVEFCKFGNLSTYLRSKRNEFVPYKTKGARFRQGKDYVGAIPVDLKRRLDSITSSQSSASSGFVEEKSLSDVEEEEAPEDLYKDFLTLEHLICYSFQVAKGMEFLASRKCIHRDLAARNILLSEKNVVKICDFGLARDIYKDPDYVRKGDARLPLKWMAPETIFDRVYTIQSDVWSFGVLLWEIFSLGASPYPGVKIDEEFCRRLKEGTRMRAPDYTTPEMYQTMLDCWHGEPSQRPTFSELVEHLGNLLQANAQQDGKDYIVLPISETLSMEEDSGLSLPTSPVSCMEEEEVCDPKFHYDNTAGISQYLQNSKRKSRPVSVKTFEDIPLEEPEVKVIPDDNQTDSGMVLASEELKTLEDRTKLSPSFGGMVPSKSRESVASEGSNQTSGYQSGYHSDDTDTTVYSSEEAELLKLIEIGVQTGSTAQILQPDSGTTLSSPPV
T1 sequence (Q00535 whole entry): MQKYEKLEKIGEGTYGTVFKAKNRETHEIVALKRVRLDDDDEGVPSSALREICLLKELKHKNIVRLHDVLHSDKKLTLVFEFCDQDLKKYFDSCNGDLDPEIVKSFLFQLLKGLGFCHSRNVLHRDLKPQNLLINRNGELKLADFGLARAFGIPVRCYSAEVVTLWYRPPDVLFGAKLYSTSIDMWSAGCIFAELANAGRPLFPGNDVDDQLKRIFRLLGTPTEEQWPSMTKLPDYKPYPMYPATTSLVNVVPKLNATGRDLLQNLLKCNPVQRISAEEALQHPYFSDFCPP
T1 sequence (Q15078 99-307 partner limits assumed): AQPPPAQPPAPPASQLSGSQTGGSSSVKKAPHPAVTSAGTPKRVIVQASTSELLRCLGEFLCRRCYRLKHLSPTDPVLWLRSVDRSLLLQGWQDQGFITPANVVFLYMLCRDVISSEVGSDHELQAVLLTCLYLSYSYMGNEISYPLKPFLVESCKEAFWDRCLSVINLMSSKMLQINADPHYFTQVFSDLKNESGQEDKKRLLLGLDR
CDK12/Cyclin K (Homo sapiens), sequence (O75909 whole entry, looked up): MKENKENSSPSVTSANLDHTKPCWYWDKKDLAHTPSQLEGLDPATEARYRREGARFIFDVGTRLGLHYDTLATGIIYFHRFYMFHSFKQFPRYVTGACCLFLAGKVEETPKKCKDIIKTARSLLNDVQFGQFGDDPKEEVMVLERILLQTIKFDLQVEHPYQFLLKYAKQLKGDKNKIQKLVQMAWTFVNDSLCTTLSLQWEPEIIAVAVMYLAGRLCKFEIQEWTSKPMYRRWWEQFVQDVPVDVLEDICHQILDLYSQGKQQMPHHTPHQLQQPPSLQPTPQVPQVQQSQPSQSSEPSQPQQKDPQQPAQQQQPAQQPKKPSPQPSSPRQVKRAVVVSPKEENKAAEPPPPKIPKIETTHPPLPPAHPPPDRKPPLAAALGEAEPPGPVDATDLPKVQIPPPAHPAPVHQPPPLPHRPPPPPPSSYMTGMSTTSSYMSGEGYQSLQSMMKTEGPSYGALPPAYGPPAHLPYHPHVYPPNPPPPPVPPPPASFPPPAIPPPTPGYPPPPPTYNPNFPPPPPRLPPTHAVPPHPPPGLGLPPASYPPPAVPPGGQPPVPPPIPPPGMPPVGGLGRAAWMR
CDK12/Cyclin K (Homo sapiens), sequence (Q9NYV4 whole entry, looked up): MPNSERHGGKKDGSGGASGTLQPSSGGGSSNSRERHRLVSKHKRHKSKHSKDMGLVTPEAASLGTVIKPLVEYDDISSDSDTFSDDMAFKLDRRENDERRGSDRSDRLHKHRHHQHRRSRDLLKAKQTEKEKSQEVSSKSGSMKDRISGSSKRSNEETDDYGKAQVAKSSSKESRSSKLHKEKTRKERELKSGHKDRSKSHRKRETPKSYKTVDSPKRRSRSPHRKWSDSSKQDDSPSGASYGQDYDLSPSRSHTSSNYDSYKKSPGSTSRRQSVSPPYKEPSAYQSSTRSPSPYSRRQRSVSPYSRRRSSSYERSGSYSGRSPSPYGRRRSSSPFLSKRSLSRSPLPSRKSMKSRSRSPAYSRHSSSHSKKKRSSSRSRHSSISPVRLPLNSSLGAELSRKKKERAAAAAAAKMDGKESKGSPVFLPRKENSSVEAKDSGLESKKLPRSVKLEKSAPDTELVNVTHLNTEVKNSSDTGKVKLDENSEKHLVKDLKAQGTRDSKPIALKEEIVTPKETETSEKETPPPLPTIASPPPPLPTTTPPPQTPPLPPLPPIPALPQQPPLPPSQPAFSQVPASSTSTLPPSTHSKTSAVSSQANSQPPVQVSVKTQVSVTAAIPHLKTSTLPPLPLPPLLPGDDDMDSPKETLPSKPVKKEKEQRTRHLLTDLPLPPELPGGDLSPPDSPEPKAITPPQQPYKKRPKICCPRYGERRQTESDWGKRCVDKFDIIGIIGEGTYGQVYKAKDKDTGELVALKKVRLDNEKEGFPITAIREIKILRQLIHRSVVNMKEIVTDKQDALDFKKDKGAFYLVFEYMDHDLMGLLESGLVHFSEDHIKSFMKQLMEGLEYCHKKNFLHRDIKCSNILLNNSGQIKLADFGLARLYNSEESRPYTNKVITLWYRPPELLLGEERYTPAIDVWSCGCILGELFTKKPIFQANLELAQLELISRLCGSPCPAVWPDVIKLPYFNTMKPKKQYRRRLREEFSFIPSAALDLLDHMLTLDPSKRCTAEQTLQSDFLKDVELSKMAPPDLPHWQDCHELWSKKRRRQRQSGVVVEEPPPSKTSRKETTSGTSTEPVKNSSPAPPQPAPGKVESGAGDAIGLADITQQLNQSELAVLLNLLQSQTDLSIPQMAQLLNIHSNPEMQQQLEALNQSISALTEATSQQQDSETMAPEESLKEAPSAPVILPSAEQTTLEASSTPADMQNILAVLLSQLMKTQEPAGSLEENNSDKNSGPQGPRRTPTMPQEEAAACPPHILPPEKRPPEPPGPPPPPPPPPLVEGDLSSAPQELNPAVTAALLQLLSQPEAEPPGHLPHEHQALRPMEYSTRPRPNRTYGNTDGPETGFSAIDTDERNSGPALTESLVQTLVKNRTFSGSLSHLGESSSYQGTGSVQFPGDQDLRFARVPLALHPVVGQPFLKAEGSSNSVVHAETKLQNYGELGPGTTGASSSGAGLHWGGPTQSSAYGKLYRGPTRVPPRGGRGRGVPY
Cyclin-dependent kinase 1/cyclin B1 (Homo sapiens), sequence (P06493 whole entry, looked up): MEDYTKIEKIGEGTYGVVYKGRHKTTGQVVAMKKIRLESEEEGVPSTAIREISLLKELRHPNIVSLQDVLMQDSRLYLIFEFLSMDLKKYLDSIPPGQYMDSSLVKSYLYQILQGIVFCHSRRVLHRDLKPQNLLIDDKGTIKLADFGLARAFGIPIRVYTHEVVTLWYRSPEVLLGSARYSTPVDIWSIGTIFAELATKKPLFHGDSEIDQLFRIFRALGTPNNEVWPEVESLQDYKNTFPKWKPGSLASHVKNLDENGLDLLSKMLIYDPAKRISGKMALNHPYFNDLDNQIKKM
Cyclin-dependent kinase 1/cyclin B1 (Homo sapiens), sequence (P14635 whole entry, looked up): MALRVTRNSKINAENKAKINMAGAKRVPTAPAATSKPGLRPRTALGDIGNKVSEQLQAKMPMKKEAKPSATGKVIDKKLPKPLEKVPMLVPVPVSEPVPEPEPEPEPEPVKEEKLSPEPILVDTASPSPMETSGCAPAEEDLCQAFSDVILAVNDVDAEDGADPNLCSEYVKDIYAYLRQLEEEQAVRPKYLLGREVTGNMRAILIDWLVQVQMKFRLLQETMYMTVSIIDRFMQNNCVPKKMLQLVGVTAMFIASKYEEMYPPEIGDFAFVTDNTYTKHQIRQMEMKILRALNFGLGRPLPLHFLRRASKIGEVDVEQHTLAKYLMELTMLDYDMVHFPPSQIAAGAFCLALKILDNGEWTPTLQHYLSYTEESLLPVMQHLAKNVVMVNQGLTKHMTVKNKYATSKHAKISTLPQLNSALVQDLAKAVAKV

| Structure (SMILES) | inhibition [5] | inhibition [14] | pIC50 [31] | pIC50 [32] | pIC50 [33] | pIC50 [35] | inhibition of growth at 10 µM [2] | inhibition of growth at 10 µM [3] | inhibition of growth at 1 µM [4] | inhibition of growth at 1 µM [6] | inhibition of growth at 1 µM [9] | inhibition of growth at 10 µM [10] | inhibition of growth at 10 µM [12] | inhibition of growth at 10 µM [15] | inhibition of growth at 10 µM [16] | inhibition of growth at 1 µM [17] | inhibition of growth at 1 µM [19] | inhibition of growth at 10 µM [25] | inhibition of growth at 1 µM [26] | inhibition of growth at 1 µM [27] | other results |
| --- | --- | --- | --- | --- | --- | --- | --- | --- | --- | --- | --- | --- | --- | --- | --- | --- | --- | --- | --- | --- | --- |
| Nc1ccc(NC(=O)C2(C(=O)Nc3ccc(F)cc3)CC2)cc1F |  |  |  |  |  |  | 30.4% | 14.6% | 26.7% | 6.7% | 14% | 36% | 59.2% | 71.8% | 62.9% | 16.3% | 21.7% | 9.7% | 46.2% | 5.6% |  |
| CN(C)C(=O)c1cc2cnc(Nc3ccc(N4CCNCC4)cn3)nc2n1C1CCCC1 [RIBOCICLIB] |  |  | < 5.00 | < 5.00 | 5.12 | < 5.00 |  |  |  |  |  |  |  |  |  |  |  |  |  |  | Activity [28]: 0.34%; Activity [29]: 2.91%; Activity [30]: 1.94%; Activity [34]: 94.8%; Activity [36]: Active |
| CN(C)C(=O)c1cc2cnc(Nc3ccc(NC(=O)C4(C(=O)Nc5ccc(Cl)c(C(F)(F)F)c5)CC4)cc3)nc2n1C1CCCC1 | 24% | 4% |  |  |  |  | 55.8% | 88.1% | 2.1% | -2.4% | 16.5% | 61.1% | 90.4% | 55.6% | 91.9% | 1.1% | -11.2% | 48% | 39.5% | 6.9% |  |

The next lines start with results.

| inhibition [5] | inhibition [14] | pIC50 [31] | pIC50 [32] | pIC50 [33] | pIC50 [35] | Structure (SMILES) | inhibition of growth at 10 µM [2] | inhibition of growth at 10 µM [3] | inhibition of growth at 1 µM [4] | inhibition of growth at 1 µM [6] | inhibition of growth at 1 µM [9] | inhibition of growth at 10 µM [10] | inhibition of growth at 10 µM [12] | inhibition of growth at 10 µM [15] | inhibition of growth at 10 µM [16] | inhibition of growth at 1 µM [17] | inhibition of growth at 1 µM [19] | inhibition of growth at 10 µM [25] | inhibition of growth at 1 µM [26] | inhibition of growth at 1 µM [27] | other results |
| --- | --- | --- | --- | --- | --- | --- | --- | --- | --- | --- | --- | --- | --- | --- | --- | --- | --- | --- | --- | --- | --- |
| 95% | 36% |  |  |  |  | CN(C)C(=O)c1cc2cnc(Nc3ccc(NC(=O)C4(C(=O)Nc5ccc(O)cc5)CC4)cc3)nc2n1C1CCCC1 | 95.8% | 94.4% | 90.4% | 80.7% | 62.3% | 94.3% | 89.7% | 99.9% | 104% | 93.6% | 69.5% | 90.9% | 87.4% | 91.5% | inhibition [1]: -9%; inhibition [7]: 89%; inhibition [8]: 90%; inhibition [11]: 88%; inhibition [13]: 26%; inhibition [18]: 86%; inhibition [20]: 23%; inhibition [21]: 0%; inhibition [22]: 90%; inhibition [23]: 94%; inhibition [24]: 88% |
|  |  | 5.54 | 5.25 | 5.72 | 5.35 | COc1cc2nccc(Oc3ccc(NC(=O)C4(C(=O)Nc5ccc(F)cc5)CC4)cc3)c2cc1OC [CABOZANTINIB] |  |  |  |  |  |  |  |  |  |  |  |  |  |  | pIC50 [37]: 5.35 |
